{"source": "ChEMBL document CHEMBL1121367", "about": "“Synthesis and antiallergic properties of some 4H,5H-pyrano[3,2-c][1]benzopyran-4-one, 4H,5H-[1]benzothiopyrano[4,3-b]pyran-4-one, and 1,4-dihydro-5h-[1]benzothiopyrano[4,3-b]pyridin-4-one derivatives” (1980)", "key": {"[1]": {"system": "Rattus norvegicus", "experiment": "In vivo inhibition of passive cutaneous anaphylaxis in rats when administered i.p.", "assay_type": "functional", "conditions": "ip, read-out: ID50 (the source's name)", "in_short": "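Adult male Charles River rats (140-160 g, six per group) were sensitized intradermally at two sites with rat serum containing reaginic antibodies to chicken ovalbumin. After 48 h they were challenged iv with 10 mg/kg ovalbumin in 1% Evans blue. Compound was given ip 15 min before challenge. Bluing area was measured 30 min later, and percent inhibition was calculated. ID50 was read graphically from the dose-response curve.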"}, "[2]": {"system": "Rattus norvegicus", "experiment": "In vivo inhibition of passive cutaneous anaphylaxis in rats when administered i.v.", "assay_type": "functional", "conditions": "iv, read-out: ID50 (the source's name)", "in_short": "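Rats (adult male Charles River, 140-160 g, six per group) were sensitized intradermally at two sites with reaginic rat antiserum to chicken ovalbumin. After 48 h, compound at 30, 10 or 3 mg/kg iv was given simultaneously with the iv challenge of 10 mg/kg ovalbumin in 1% Evans blue. Dermal bluing area was measured at 30 min, and percent inhibition was calculated. ID50 was taken graphically from the dose-response curve.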"}}}
{"smiles": "Cc1ccc2c(c1)-c1nc(C(=O)O)cc(O)c1CS2.NCCO", "values": [{"measurement": "ED50", "setting": "[1]", "value": 34, "unit": "mg/kg"}, {"measurement": "ED50", "setting": "[2]", "value": 6.9, "unit": "mg/kg"}]}
{"smiles": "CCC(C)c1ccc2c(c1)-c1nc(C(=O)O)cc(O)c1CS2(=O)=O", "note": "(stereo not drawn)", "values": [{"measurement": "ED50", "setting": "[1]", "value": "> 30", "unit": "mg/kg"}, {"measurement": "ED50", "setting": "[2]", "value": "> 30", "unit": "mg/kg"}]}
{"smiles": "CC1Sc2ccccc2-c2oc(C(=O)O)cc(=O)c21.NCCO", "note": "(stereo not drawn)", "values": [{"measurement": "ED50", "setting": "[1]", "value": 29, "unit": "mg/kg"}, {"measurement": "ED50", "setting": "[2]", "value": 8.4, "unit": "mg/kg"}]}
{"smiles": "O=C([O-])c1cc(=O)c2c(OCC(O)COc3cccc4oc(C(=O)[O-])cc(=O)c34)cccc2o1.[Na+].[Na+]", "note": "[CROMOLYN SODIUM]", "values": [{"measurement": "ED50", "setting": "[1]", "value": 16.6, "unit": "mg/kg"}, {"measurement": "ED50", "setting": "[2]", "value": 1, "unit": "mg/kg"}]}
{"smiles": "O=c1c(CO)coc2c1CSc1ccccc1-2", "values": [{"measurement": "ED50", "setting": "[1]", "value": "> 30", "unit": "mg/kg"}, {"measurement": "ED50", "setting": "[2]", "value": "> 30", "unit": "mg/kg"}]}
{"smiles": "Cc1ccc(Cl)c2c1SCc1c-2oc(C(=O)O)cc1=O.NCCO", "values": [{"measurement": "ED50", "setting": "[1]", "value": "> 100", "unit": "mg/kg"}, {"measurement": "ED50", "setting": "[2]", "value": 30, "unit": "mg/kg"}]}
{"smiles": "CCCCc1ccc2c(c1)-c1nc(C(=O)O)cc(O)c1CS2.NCCO", "values": [{"measurement": "ED50", "setting": "[1]", "value": 20, "unit": "mg/kg"}, {"measurement": "ED50", "setting": "[2]", "value": 12, "unit": "mg/kg"}]}
{"smiles": "NCCO.O=C(O)c1cc(=O)c2c(o1)-c1ccccc1SC2", "values": [{"measurement": "ED50", "setting": "[1]", "value": "> 100", "unit": "mg/kg"}, {"measurement": "ED50", "setting": "[2]", "value": 25, "unit": "mg/kg"}]}
{"smiles": "CCC(C)c1ccc2c(c1)-c1nc(C(=O)O)cc(O)c1CS2.NCCO", "note": "(stereo not drawn)", "values": [{"measurement": "ED50", "setting": "[1]", "value": 27, "unit": "mg/kg"}, {"measurement": "ED50", "setting": "[2]", "value": 8.2, "unit": "mg/kg"}]}
{"smiles": "Cc1ccc2c(c1)-c1oc(C(=O)O)cc(=O)c1CS2.NCCO", "values": [{"measurement": "ED50", "setting": "[1]", "value": "> 30", "unit": "mg/kg"}, {"measurement": "ED50", "setting": "[2]", "value": 19, "unit": "mg/kg"}]}
{"smiles": "CCCCc1ccc2c(c1)-c1oc(C(=O)O)cc(=O)c1CS2.NCCO", "values": [{"measurement": "ED50", "setting": "[1]", "value": "> 30", "unit": "mg/kg"}, {"measurement": "ED50", "setting": "[2]", "value": 19, "unit": "mg/kg"}]}
{"smiles": "CCC(C)c1ccc2c(c1)-c1oc(C(=O)O)cc(=O)c1CS2.NCCO", "note": "(stereo not drawn)", "values": [{"measurement": "ED50", "setting": "[1]", "value": "> 30", "unit": "mg/kg"}, {"measurement": "ED50", "setting": "[2]", "value": 25, "unit": "mg/kg"}]}
{"smiles": "Cc1ccc(Cl)c2c1SCc1c(O)cc(C(=O)O)nc1-2.NCCO", "values": [{"measurement": "ED50", "setting": "[1]", "value": "> 30", "unit": "mg/kg"}, {"measurement": "ED50", "setting": "[2]", "value": "> 30", "unit": "mg/kg"}]}
{"smiles": "O=C([O-])c1cc(=O)c2c(o1)-c1ccccc1OC2.[K+]", "values": [{"measurement": "ED50", "setting": "[2]", "value": 12, "unit": "mg/kg"}]}
{"smiles": "Cc1c(-c2nn[nH]n2)oc2c(c1=O)CS(=O)(=O)c1ccccc1-2", "values": [{"measurement": "ED50", "setting": "[1]", "value": 100, "unit": "mg/kg"}]}
{"smiles": "NCCO.O=C(O)c1cc(=O)c2c(o1)-c1cc(Cl)ccc1SC2", "values": [{"measurement": "ED50", "setting": "[1]", "value": "> 100", "unit": "mg/kg"}, {"measurement": "ED50", "setting": "[2]", "value": 28, "unit": "mg/kg"}]}
{"smiles": "NCCO.O=C(O)c1cc(O)c2c(n1)-c1ccccc1SC2", "values": [{"measurement": "ED50", "setting": "[1]", "value": "> 30", "unit": "mg/kg"}, {"measurement": "ED50", "setting": "[2]", "value": 5.3, "unit": "mg/kg"}]}
{"smiles": "Cc1c(-c2nn[nH]n2)oc2c(c1=O)CSc1ccccc1-2", "values": [{"measurement": "ED50", "setting": "[1]", "value": "> 30", "unit": "mg/kg"}]}
{"smiles": "NCCO.O=C(O)c1cc(O)c2c(n1)-c1cc(Cl)ccc1SC2", "values": [{"measurement": "ED50", "setting": "[1]", "value": 33, "unit": "mg/kg"}, {"measurement": "ED50", "setting": "[2]", "value": 3.3, "unit": "mg/kg"}]}
{"smiles": "NCCO.O=C(O)c1cc(=O)c2c(o1)-c1ccccc1S(=O)(=O)C2", "values": [{"measurement": "ED50", "setting": "[1]", "value": "> 100", "unit": "mg/kg"}, {"measurement": "ED50", "setting": "[2]", "value": "> 30", "unit": "mg/kg"}]}
{"smiles": "O=c1c(CO)coc2c1COc1ccccc1-2", "values": [{"measurement": "ED50", "setting": "[1]", "value": 23, "unit": "mg/kg"}]}
